Reference: ChEMBL document CHEMBL3045526, “Tailoring the structure of aminobisphosphonates to target plant P5C reductase” (J Agric Food Chem, 2008)
Calls of active or inactive are those of the source. The calls are words filed in the database; no cut-off is given here.

Assays:
Arabidopsis thaliana [1] = experiment: Growth inhibition of Arabidopsis thaliana suspension cultured cells assessed as reduction in dry weight increase measured 8 days after compound incubation; type: functional
Procedure, shortened: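 Same A. thaliana Columbia suspension cultures, inoculated at 3.2–3.5 mg mL-1 dry weight. Filter-sterilized compounds (pH 6.0 with KOH) added at increasing concentrations once density reached 4.0 mg mL-1. After 8 days, when controls reached early stationary phase, cells were vacuum-filtered and oven-dried (90 °C, 48 h). Dry weight increase given as % of control; 50% growth-reduction concentration derived.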

[2] = target: T1, Pyrroline-5-carboxylate reductase (Arabidopsis thaliana, UniProt P54904); experiment: Inhibition of Arabidopsis thaliana P5C assessed as reduction in NADH oxidation incubated at 35 degC up to 10 min
T1 sequence (P54904 whole entry): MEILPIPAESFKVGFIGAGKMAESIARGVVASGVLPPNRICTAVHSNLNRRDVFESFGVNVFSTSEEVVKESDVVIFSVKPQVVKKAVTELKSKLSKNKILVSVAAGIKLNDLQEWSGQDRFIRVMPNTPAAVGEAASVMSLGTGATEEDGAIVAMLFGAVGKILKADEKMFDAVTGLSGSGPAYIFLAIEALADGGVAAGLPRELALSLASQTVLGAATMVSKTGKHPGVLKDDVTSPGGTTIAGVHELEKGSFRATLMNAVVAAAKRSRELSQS
Procedure, shortened: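 P5C reductase partially purified from stationary-phase A. thaliana cultured cells. Forward reaction run in 100 mM Tris-HCl pH 8.0, 0.1 mM MgCl2, 2 mM DL-P5C, 0.25 mM NADH, with 0.15–0.20 nkat enzyme. A340 followed at 35 °C for up to 10 min against P5C-free blanks. Inhibitor final 5 µM–5 mM (pH 7.5–8.0), triplicate. IC50 by linear regression of % activity vs log concentration.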

Arabidopsis thaliana [3] = experiment: Growth inhibition of Arabidopsis thaliana suspension cultured cells assessed as reduction in dry weight increase at 0.2 mM measured 8 days after compound incubation in presence of exogenously supplied 2 mM proline; type: functional
Procedure, shortened: (§1)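 A. thaliana Columbia suspension cells (MS medium, 0.3% sucrose, 2,4-D and BAP 0.5 mg L-1 each; 24 °C, 100 rpm, dim light). Flasks inoculated at 3.2–3.5 mg mL-1 dry weight. Inhibitor (pH 6.0) plus filter-sterilized amino acids added together at 4.0 mg mL-1. Dry weight increase after 8 days (oven, 90 °C, 48 h) given as % of untreated control. Four replicates.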

Arabidopsis thaliana [4] = experiment: Growth inhibition of Arabidopsis thaliana suspension cultured cells assessed as reduction in dry weight increase at 0.2 mM measured 8 days after compound incubation in presence of exogenously supplied 10 mM glutamine; type: functional; procedure, shortened: as §1
Arabidopsis thaliana [5] = experiment: Growth inhibition of Arabidopsis thaliana suspension cultured cells assessed as reduction in dry weight increase at 0.2 mM measured 8 days after compound incubation in presence of exogenously supplied 10 mM glutamine and 2 mM proline; type: functional; procedure, shortened: as §1

Row | Compound | growth inhibition (GI) (Arabidopsis thaliana [1]) | IC50 [2] | further results
1 | O=P(O)(O)C(Nc1cccc(Cl)c1Cl)P(=O)(O)O [2,3-DICHLOROPHENYLAMINOMETHYLENEBISPHOSPHONIC ACID] | Active |  | 
2 | O=P(O)(O)C(Nc1c(Cl)cccc1Cl)P(=O)(O)O [2,6-DICHLOROPHENYLAMINOMETHYLENEBISPHOSPHONIC ACID] | Active |  | 
3 | Cc1cc(C)cc(NC(P(=O)(O)O)P(=O)(O)O)c1 [3,5-DIMETHYLPHENYLAMINOMETHYLENEBISPHOSPHONIC ACID] |  | 1.07 mM | 
4 | O=P(O)(O)C(Nc1cc(Cl)cc(Cl)c1)P(=O)(O)O [(3,5-DICHLOROPHENYLAMINO)METHYLENEDIPHOSPHONIC ACID] |  |  | growth inhibition (GI) (Arabidopsis thaliana [3]): Active; growth inhibition (GI) (Arabidopsis thaliana [4]): Active; growth inhibition (GI) (Arabidopsis thaliana [5]): inactive; GI50 (Arabidopsis thaliana [1]; 192 h): 0.24 mM
5 | O=P(O)(O)C(N1CCCCCCC1)P(=O)(O)O [N-(HEPTAMETHYLENEIMINO)METHYLENEBISPHOSPHONIC ACID] |  | 533 mM | 
6 | O=P(O)(O)C(N1CCCCCC1)P(=O)(O)O [N-(HEXAMETHYLENEIMINO)METHYLENEBISPHOSPHONIC ACID] |  | 74.4 mM | 
